Measurements as given in article PMC11740227 (FASEB journal : official publication of the Federation of …, 2023).

Experiments:
Molt4E6 cells [1] = experiment: Cell death by trypan blue exclusion in Molt4E6 cells; format: cell-based, human; conditions: for cell death: Molt4E6 cells, 24 h of treatment
[2] = Pharmacokinetics of PF543 in wildtype mice, IP dosing; format: in vivo, mouse; conditions: after IP administration in mice
[3] = format: in vitro ADME; conditions: mouse
WT mice [4] = experiment: Tolerability of IP dosing in the PK study; format: in vivo; conditions: 100 mg/kg IP
S1P levels in blood = experiment: Blood sphingolipid analysis by LC MS/MS after PF543 administration; format: in vivo, mouse; conditions: 10 mg/kg of body weight, 2 h after IP injection, vs vehicle
Trp53KO thymic lymphoma [5] = experiment: Thymic lymphoma growth in Trp53KO mice by ultrasound imaging; format: in vivo, mouse; conditions: 10 mg/kg BID IP for 10 days, compared to vehicle
Trp53KO thymic lymphoma [6] = experiment: Cleaved caspase 3 immunohistochemistry of tumor tissue; format: in vivo, mouse; conditions: Trp53KO mice, day 10 after treatment initiation, compared to vehicle
Outline: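 Male Trp53KO mice with ultrasound-detected thymic lymphoma (100–150 mm3) received vehicle or test compound, 10 mg/kg IP twice daily (suspension in 1% HPMC/PBS), and tumors were taken at day 10. Sections were stained overnight at 4°C with anti-cleaved caspase-3 (1:200), then biotinylated anti-rabbit, DAB/H2O2 and hematoxylin counterstain. Positive cells counted in ten 20× fields per sample, expressed per mm2; three mice per condition.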

[7] = system: mouse Trp53KO thymic lymphoma cells; experiment: Proliferation, viability and cell death of cultured thymic lymphoma cells; format: cell-based
[8] = system: mouse Trp53KO thymic lymphoma cells; experiment: Sphingolipid levels in cultured cells by LC MS/MS; format: cell-based; conditions: PF543 0.5 μM
[9] = system: lymphocytes isolated from WT thymus; experiment: Viability of WT lymphocytes; format: cell-based, mouse
WT mice [10] = conditions: mouse, in vivo, ip, 10 mg/kg
Molt4E6 cells [11] = experiment: Caspase activation by Western blot in Molt4E6 cells; format: cell-based, human; conditions: 6 h of treatment
Jurkat cells = experiment: Cell death by trypan blue exclusion in Jurkat cells with Bak knockdown; format: cell-based, human; conditions: Jurkat sgRNA BakA and BakB vs control cells, 24 h of treatment

## CCCC[C@@H](C)[C@@H](OC(=O)C[C@@H](CC(=O)O)C(=O)O)[C@H](C[C@@H](C)C[C@H](O)CCCC[C@@H](O)C[C@H](O)[C@H](C)N)OC(=O)C[C@@H](CC(=O)O)C(=O)O [FB1]
Molt4E6 cells [1]; FB1 25 μM pre-treatment 1 h, then 3 μM D-erythro-Sph, 24 h
  protection from Sph-induced cell death: did not protect

## Cc1cc(CS(=O)(=O)c2ccccc2)cc(OCc2ccc(CN3CCC[C@@H]3CO)cc2)c1 [PF543]
[2]
  half-life (T1/2): ~ 4 h
[3]
  plasma protein binding: 94 % bound
WT mice [4]
  tolerability of IP dosing: not tolerated
S1P levels in blood
  S1P levels in blood: decreased
Trp53KO thymic lymphoma [5]
  tumor growth (tumor size by ultrasound): significant inhibition
Trp53KO thymic lymphoma [6]
  number of cleaved caspase 3 positive cells in tumor samples: significantly higher
[7]; PF543 0.5 μM, low-serum medium, counted every day for 4 days, CCK-8 at day 2
  proliferation over time: significantly decreased
[7]; Trp53KO thymic lymphoma cells treated with PF543
  cell death: resulted in cell death
[7]; mouse Trp53KO lymphoma cells
  survival of cells in culture: reduced survival
[8]
  Sph levels in cells: significantly increased
  total Cer levels in cells: significantly increased
[9]
  cell viability over time: did not affect cell viability
WT mice [10]
  liver function (liver enzymes in blood): did not significantly impact
  number of total white cells and lymphocytes in blood: no decrease

## CCCCCCCCCCCCC/C=C/[C@@H](O)[C@@H](N)CO [Sph, sphingosine]
Molt4E6 cells [1]
  cell death: caused cell death
Molt4E6 cells [11]
  caspase activation: activation of caspases
Jurkat cells
  Sph-induced cell death after knockdown of Bak: significantly protected

## ZVAD
[7]; pan-caspase inhibitor with PF543, Trp53KO thymic lymphoma cells
  protection from PF543-induced cell death: partially protected
Molt4E6 cells [1]; ZVAD 40 μM pre-treatment 1 h, then 3 μM D-erythro-Sph, 24 h
  inhibition of Sph-induced cell death: significantly inhibited

## CCCCCCCCCCCCC/C=C/[C@H](O)[C@H](N)CO [L-erythro-Sph]
Molt4E6 cells [1]
  cell death: did not induce cell death
Molt4E6 cells [11]
  caspase activation: did not induce cell death or caspase activation
